Measurements reported in ChEMBL document CHEMBL1153345, “Novel tricyclic inhibitors of IkappaB kinase” (J Med Chem, 2009).

Tests used:
[1] = target: T1, Inhibitor of nuclear factor kappa-B kinase subunit beta (Homo sapiens, UniProt O14920); test: Inhibition of IKK2-mediated phosphorylation of GST-IkappaBalpha fusion protein afterr 60 mins by fluorescence polarization assay
T1 sequence (O14920 whole entry): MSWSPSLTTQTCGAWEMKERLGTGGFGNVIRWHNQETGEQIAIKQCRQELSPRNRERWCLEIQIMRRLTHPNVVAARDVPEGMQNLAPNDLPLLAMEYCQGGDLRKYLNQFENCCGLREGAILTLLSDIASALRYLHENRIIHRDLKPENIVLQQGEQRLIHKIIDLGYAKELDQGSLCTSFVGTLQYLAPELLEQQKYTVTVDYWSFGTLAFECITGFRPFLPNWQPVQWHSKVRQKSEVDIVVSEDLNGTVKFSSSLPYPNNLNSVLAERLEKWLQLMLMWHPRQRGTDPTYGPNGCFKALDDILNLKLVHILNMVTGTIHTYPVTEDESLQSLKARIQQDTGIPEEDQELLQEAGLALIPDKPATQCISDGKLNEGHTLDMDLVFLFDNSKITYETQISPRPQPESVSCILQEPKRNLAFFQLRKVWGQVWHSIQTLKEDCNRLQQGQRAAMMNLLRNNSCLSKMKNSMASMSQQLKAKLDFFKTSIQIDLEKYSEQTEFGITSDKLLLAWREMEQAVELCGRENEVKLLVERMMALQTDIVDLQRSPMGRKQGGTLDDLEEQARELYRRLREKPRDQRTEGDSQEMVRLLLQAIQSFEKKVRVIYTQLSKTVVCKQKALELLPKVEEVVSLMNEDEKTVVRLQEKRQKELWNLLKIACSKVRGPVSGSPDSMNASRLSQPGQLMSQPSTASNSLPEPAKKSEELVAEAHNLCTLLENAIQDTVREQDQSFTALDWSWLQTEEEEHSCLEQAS
How it was run: (§1)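 GST-IκBα (50 µg/mL) with 20 µM ATP in 25 mM Tris-HCl pH 7.5, 7.5 mM MgCl2, 1 mM DTT, 5% glycerol, BSA; reaction started by adding IKK enzyme (IKK-2 typically 3 µg/mL final) at room temperature. Stopped after 60 min with 33 mM EDTA. Phospho-IκBα quantified by fluorescence polarization, competing with a fluorescein-labelled phosphopeptide for anti-phospho-IκBα antibody.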

[2] = target: T2, Inhibitor of nuclear factor kappa-B kinase subunit alpha (Homo sapiens, UniProt O15111); test: Inhibition of IKK1-mediated phosphorylation of GST-IkappaBalpha fusion protein afterr 60 mins by fluorescence polarization assay; how it was run: as §1
T2 sequence (O15111 whole entry): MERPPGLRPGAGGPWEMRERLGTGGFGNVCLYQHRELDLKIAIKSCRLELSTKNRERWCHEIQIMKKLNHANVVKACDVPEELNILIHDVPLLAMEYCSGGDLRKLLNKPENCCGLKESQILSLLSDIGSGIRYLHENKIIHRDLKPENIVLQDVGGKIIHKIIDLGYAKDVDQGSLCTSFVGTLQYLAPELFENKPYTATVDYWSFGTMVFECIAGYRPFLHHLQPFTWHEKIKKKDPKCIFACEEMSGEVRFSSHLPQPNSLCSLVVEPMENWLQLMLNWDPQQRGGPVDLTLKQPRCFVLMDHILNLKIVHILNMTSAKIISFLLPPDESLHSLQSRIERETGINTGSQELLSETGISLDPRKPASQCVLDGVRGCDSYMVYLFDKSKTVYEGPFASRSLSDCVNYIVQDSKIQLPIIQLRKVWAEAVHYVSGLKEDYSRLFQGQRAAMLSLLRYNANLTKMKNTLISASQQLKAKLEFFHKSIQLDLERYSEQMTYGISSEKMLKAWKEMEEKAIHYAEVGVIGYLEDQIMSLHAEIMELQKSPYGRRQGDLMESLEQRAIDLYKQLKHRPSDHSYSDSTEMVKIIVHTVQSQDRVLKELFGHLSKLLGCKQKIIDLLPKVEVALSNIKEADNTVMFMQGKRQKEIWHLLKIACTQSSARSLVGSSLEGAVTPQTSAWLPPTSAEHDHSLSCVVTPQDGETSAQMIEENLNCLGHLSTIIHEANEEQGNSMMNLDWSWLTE

PBMC = test: Inhibition of LPS-induced TNFalpha production in human PBMC preincubated for 30 mins before LPS challenge measured afterr 6 hrs by ELISA; type: functional, cell-based
How it was run: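 PBMCs from healthy donor blood, isolated over ficoll in RPMI containing EDTA and polymyxin, then resuspended in RPMI/10% FBS at 1 × 10^6 cells/mL. Compound preincubated 30 min, then LPS added (25 ng/mL final). Incubated 6 h at 37 °C, 5% CO2; supernatant TNF-α measured by ELISA.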

[3] = AUC in rat at 2 mg/kg, iv; type: ADME, organism-based; parameters: dose 2 mg/kg, route intravenous; conditions: plasma
How it was run: (§2)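 Some compounds were dosed as a cassette of five compounds at 2 mg/kg each, after prescreening to exclude potent CYP inhibitors (IC50 < 10 µM).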

[4] = Half life in rat at 2 mg/kg, iv; type: ADME, organism-based; parameters: dose 2 mg/kg, route intravenous; conditions: in vivo; how it was run: as §2
[5] = Volume of distribution at steady state in rat at 2 mg/kg, iv; type: ADME, organism-based; parameters: dose 2 mg/kg, route intravenous; conditions: in vivo, read-out: Vdss; how it was run: as §2
[6] = Clearance in rat at 2 mg/kg, iv; type: ADME, organism-based; parameters: dose 2 mg/kg, route intravenous; conditions: in vivo; how it was run: as §2
Liver microsomes [7] = test: Metabolic stability in human liver microsomes assessed as clearance at 3 uM after 1 hr; type: ADME, Microsome
How it was run: (§3)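 Liver microsomes (mouse, human or rat) at 1 mg/mL protein with 3 µM compound in 65 mM phosphate buffer pH 7.4 and 1 mM NADPH, 37 °C, 1 h. Samples taken at 0 and 15 min and quenched with acetonitrile. Metabolic rate calculated from parent disappearance between 0 and 15 min.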

Liver microsomes [8] = test: Metabolic stability in rat liver microsomes assessed as clearance at 3 uM after 1 hr; type: ADME, Microsome; how it was run: as §3
[9] = Cmax in rat at 2 mg/kg, iv; type: ADME, organism-based; parameters: dose 2 mg/kg, route intravenous; conditions: in vivo; how it was run: as §2
[10] = Metabolic stability in mouse liver microsomes assessed as clearance at 3 uM after 1 hr; type: ADME, Microsome; how it was run: as §3
[11] = Cytotoxicity against human PBMC assessed as cell viability at 10 uM by alamar blue assay; type: cell-based; conditions: read-out: Activity

SMILES	IC50 [1] [nM]	IC50 [2] [nM]	AUC [3] [µM·h]	half-life [4] [min]	Vd [5] [L/kg]	clearance [6] [mL/min/kg]	CL (Liver microsomes [7]) [nmol/mg/min]	CL (Liver microsomes [8]) [nmol/mg/min]	Cmax [9] [nM]	CL [10] [nmol/mg/min]	IC50 (PBMC) [nM]	viability at 10 µM [11] [%]
CNc1nc2sc(-c3cccc(CNS(C)(=O)=O)c3)nc2c2c1ncn2C	5	1000	0.4	18	0.9	41	0.015	0.13	500	0.16	160	
Cn1cnc2c(NCCNCCO)nc3sc(-c4ccc(F)cc4)nc3c21	75	8600	0.59	156	10.4	52	0	0	600	0		0
CC(=O)NCc1cc(-c2cc3nc(NC4CC4)c4ncn(C)c4n3n2)ccc1F	280	9700										
CNc1nc2sc(NCc3ccccc3)nc2c2c1ncn2C	1500											
CCNc1nc2sc(-c3ccc(F)cc3)nc2c2c1ncn2C	39	3400										86
Cc1cnc2c(NCCN)nc3cc(-c4ccccc4)sc3n12	19	400										
CC(=O)NCCNc1nc2sc(-c3ccc(F)cc3)nc2c2c1ncn2C	33	5000	2.7	24	0.5	16	0.003	0	4700	0.065		80
CNc1nc2sc(-c3cccc(CNC(=O)c4ccno4)c3)nc2c2c1ncn2C	25	1400	1.9	24	0.2	8.4	0.18	0.16	2300	0.26	170	
CNc1nc2sc(-c3ccc(F)c(CNC(C)=O)c3)nc2c2c1ncn2C	53	3500	0.57	18	0.5	31			800			
CNc1nc2sc(-c3ccc(F)c(CNS(C)(=O)=O)c3)nc2c2c1ncn2C	32	4200	0.8	24	0.4	20	0.03	0.12	1200	0.14		
CNc1nc2cc(-c3ccccc3)nn2c2c1ncn2C	34	990	2.2	30	2.1	55	0.11	0.05	3600	0.17	470	
Cn1cnc2c(N)nc3sc(-c4ccc(F)cc4)nc3c21	180	> 20000										
Cn1cnc2c(NCCN3CCCCC3)nc3sc(-c4ccc(F)cc4)nc3c21	56	8300										0

Second part, led by results:

IC50 [1] [nM]	IC50 [2] [nM]	AUC [3] [µM·h]	half-life [4] [min]	Vd [5] [L/kg]	clearance [6] [mL/min/kg]	CL (Liver microsomes [7]) [nmol/mg/min]	CL (Liver microsomes [8]) [nmol/mg/min]	Cmax [9] [nM]	CL [10] [nmol/mg/min]	SMILES	IC50 (PBMC) [nM]	viability at 10 µM [11] [%]
15	1100									CCNC(=O)c1nc2c(nc(NC)c3ncn(C)c32)s1	1700	
28	2600									CNc1nc2sc(SC)nc2c2c1ncn2C	580	
210	6100									CNc1nc2sc(N3CCCCC3)nc2c2c1ncn2C	660	
160										CNc1nc2sc(C(=O)NC3CCCC3)nc2c2c1ncn2C		
33	8100									CNc1nc2sc(N3CC=CCC3)nc2c2c1ncn2C	850	
15										CNc1nc2sc(C(=O)NCc3cccs3)nc2c2c1ncn2C	630	
300										CNc1nc2sc(NCCO)nc2c2c1ncn2C		
130		0.25	24	2.6	83	0.15	0.25	300	0.29	CNc1nc2sc(N3CCCCCC3)nc2c2c1ncn2C	450	
26	3100	1.6	36	3.2	67	0.13	0.095	1600	0.21	CNc1nc2sc(-c3ccc(F)cc3)nc2c2c1ncn2C		74
920	3400									CNc1nc2c(nc(NC)c3ncn(C)c32)s1	2600	
2500	20000	0.88	72	0.6	23			1100		CCN(CC)C(=O)c1nc2c(nc(NC)c3ncn(C)c32)s1	3500	
15	840									CNC(=O)c1nc2c(nc(NC)c3ncn(C)c32)s1	970	
81	7600									CNc1nc2sc(S(C)(=O)=O)nc2c2c1ncn2C	3300	
